Measurements reported in ChEMBL document CHEMBL1137523, “Efficient one-pot synthesis of biologically active polysubstituted aromatic amines” (Bioorg Med Chem, 2007).
In brackets after ≈: the same amount, converted by molar mass. Activity calls are given as the source filed them. No cut-off for these calls is given here.

Experiments:
L929 [1] = experiment: Growth inhibition of mouse L929 cells after 5 days by MTT assay; assay type: functional, cell-based; conditions: L929, 120 h
Summary of the method: (§1)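 L-929 cells (DSMZ) were grown in DME with 10% newborn calf serum at 37 °C, 10% CO2, in humid air. In microtiter plates, a suspension of 50,000 cells/mL was added to a serial dilution of inhibitor (2:1 cell suspension to dilution). Metabolic activity per well was read by MTT after 5 days.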

L929 [2] = experiment: Growth inhibition of mouse L929 cells below 40 ug/mL after 5 days by MTT assay; assay type: functional, cell-based; summary of the method: as §1
Potorous tridactylus = experiment: Effect on cell morphology in PtK2 potoroo cells assessed as changes in morphology at 50 ug/mL after 18 hrs

Compound	IC50 (L929 [1])	Activity (L929 [2])	Activity (Potorous tridactylus)
CC(=O)c1ccc(NCc2ccccc2)cc1	22 µg/mL (≈ 97.7 µM)	–	–
COc1ccc(NCC(C)C)cc1	> 40 µg/mL	inactive	–
COc1ccc(N(Cc2ccc([N+](=O)[O-])cc2)Cc2ccccc2OC)cc1	> 40 µg/mL	–	–
COc1ccc(NC(C)c2ccccc2)cc1 (stereo unspecified)	30 µg/mL (≈ 132 µM)	–	–
Cc1ccc(NCc2ccccc2)cc1 [N-BENZYL-4-METHYLANILINE]	> 40 µg/mL	inactive	–
Cc1ccc(N(Cc2ccccc2)Cc2ccccc2)cc1	11 µg/mL (≈ 38.3 µM)	–	–
COc1ccc(N(Cc2ccccc2)CC(C)C)cc1	10 µg/mL (≈ 37.1 µM)	–	–
COc1ccc(N(Cc2ccccc2OC)CC(C)C)cc1	15 µg/mL (≈ 50.1 µM)	–	–
COc1ccc(NC(C)c2ccsc2)cc1 (stereo unspecified)	30 µg/mL (≈ 129 µM)	–	–
COc1ccc(N(CC(C)C)CC(C)C)cc1	25 µg/mL (≈ 106 µM)	–	–
COc1ccc(N(Cc2ccccc2)Cc2ccccc2OC)cc1	> 40 µg/mL	inactive	–
COc1ccc(NCc2ccccc2OC)cc1	25 µg/mL (≈ 103 µM)	–	–
c1ccc(CNc2ccccn2)cc1	35 µg/mL (≈ 190 µM)	–	–
CCCCCCCCCNc1ccc(OC)cc1	12 µg/mL (≈ 48.1 µM)	–	–
COc1ccc(N(Cc2ccccc2)Cc2ccccc2)cc1	12 µg/mL (≈ 39.6 µM)	–	–
COc1ccc(NCc2ccc([N+](=O)[O-])cc2)cc1	> 40 µg/mL	–	–
COc1ccc(N(Cc2ccccc2)Cc2ccc([N+](=O)[O-])cc2)cc1	> 40 µg/mL	–	–
Cc1ccc(N(CC(C)C)CC(C)C)cc1	13 µg/mL (≈ 59.3 µM)	–	–
Cc1ccc(N(Cc2ccccc2)CC(C)C)cc1	5 µg/mL (≈ 19.7 µM)	–	Active
O=[N+]([O-])c1cc(O)ccc1NCc1ccccc1	9 µg/mL (≈ 36.8 µM)	–	Active
O=C(O)Cc1ccc(NCc2ccccc2)cc1	> 40 µg/mL	–	–
COc1ccc(N(Cc2ccc([N+](=O)[O-])cc2)CC(C)C)cc1	> 40 µg/mL	inactive	–
CCCCCCCCCN(CC(C)C)c1ccc(OC)cc1	20 µg/mL (≈ 65.5 µM)	–	–
COc1ccc(NC(C)c2ccco2)cc1 (stereo unspecified)	40 µg/mL (≈ 184 µM)	–	–
COc1ccc(CNc2ccc(O)c([N+](=O)[O-])c2)cc1	20 µg/mL (≈ 72.9 µM)	–	–
